Results on eleven molecules are retold here after publication PMC11837772 (RSC Advances, 2025).

The conditions of data set [1]: preliminary cytotoxicity assessments; ref Ahmed H. E. Hassan and his team; cited from earlier work.
The next data set has as its system L. donovani. The conditions noted are these: read-out: IC50 against L. donovani; ref Ahmed H. E. Hassan and his team; cited from earlier work.
The subject of data set [2] is THP-1 human monocytic cells. As to the kind of experiment: Cytotoxicity assay. In kind it is cell-based. The following applies: for Log CC50 / CC50: THP-1 human monocytic cells, 72 h, MTT; for CC50: unit printed in Table 5 only. The essentials: (§1)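 THP-1 cells in RPMI with 10% FBS were seeded at 1 × 10^6 cells per mL and held 24 h at 37 °C in humidified CO2. Medium was then replaced with test compound or standard at 100, 50, 25, 12.5 and 6.25 μM for 72 h. Viability was read by MTT (0.5 mg mL−1, 4 h, 37 °C), with formazan dissolved in DMSO and absorbance at 570 nm.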

Data set [3] relates to L. donovani promastigotes. As to the kind of experiment: IC50 from dose-dependent anti-promastigote activity. Format: cell-based, Leishmania donovani. The conditions noted are these: read-out: IC50 against L. donovani promastigotes, 72 h. An outline of the steps:
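Log-phase promastigotes (26 °C, M199 with 10% heat-inactivated FBS) were exposed to graded concentrations of test compound, and viability was read by MTT. Percentage viability was calculated as treated/untreated mean × 100. IC50 was extrapolated from the % viability versus concentration plot, from triplicate experiments as mean ± SEM.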

For data set [4], the system named is L. donovani promastigotes. The data set is described as follows: Primary screening against L. donovani promastigotes. In kind it is cell-based. The following applies: Leishmania donovani, 48 h, read-out: % inhibition (48 h). The essentials: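 Promastigotes at 2 × 10^6 cells per mL in RPMI at 26 °C were given test compound at 100 μM, with DMSO (0.2%) as solvent, an amphotericin B reference and a medium-only control. Viability was read by MTT and expressed as % inhibition.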

The nature of another data set: Cytotoxicity assay. Format: cell-based, human. The conditions noted are these: human, THP-1 human monocytic cells, pH 7.4, Log CC50, THP-1 human monocytic cells, 72 h, MTT. The essentials:
as §1

Another data set relates to SARS-CoV-2 3CL protease. The conditions noted are these: read-out: IC50 against SARS-CoV-2 3CL protease; cited from earlier work.
Data set [5] deals with intracellular L. donovani amastigotes. The data set is described as follows: Intracellular amastigotes assay in infected macrophages. The conditions noted are these: for Percentage Reductions (%) in intracellular amastigotes: 72 h; for SI (selectivity index): CC50 (THP-1) / IC50 (intracellular amastigotes). Format: cell-based, Leishmania donovani. An outline of the steps:
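Macrophages (5 × 10^4 per chamber) adhered 2 h at 37 °C in 5% CO2, were washed with serum-free RPMI, then infected overnight with metacyclic L. donovani at 10:1 in complete RPMI 1640. Free promastigotes were washed off after 24 h, and test compound was added in duplicate for 72 h at 37 °C in 5% CO2. Giemsa-stained amastigotes per 100 macrophages were counted and expressed as a percentage of the untreated control mean.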

A further data set deals with T1, papain (Carica papaya, UniProt P00784).
T1 sequence (P00784 134-345): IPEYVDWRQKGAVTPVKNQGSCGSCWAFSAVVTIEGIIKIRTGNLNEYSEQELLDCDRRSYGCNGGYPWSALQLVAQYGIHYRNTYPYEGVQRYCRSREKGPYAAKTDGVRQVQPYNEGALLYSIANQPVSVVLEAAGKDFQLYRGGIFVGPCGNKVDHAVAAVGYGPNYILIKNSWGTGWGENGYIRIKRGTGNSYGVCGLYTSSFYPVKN
The data set is described as follows: In vitro cysteine protease inhibition assay. In kind it is biochemical. The essentials: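 Papain was run in activation buffer of sodium acetate (pH 5.5), 8 mM DTT and 4 mM EDTA, with papain […], 10 μM Bz-Arg-AMC and inhibitor at 0–32 μM (dissolved in DMSO). AMC release was followed by fluorescence (excitation 345 nm, emission 440 nm) for 120 min. IC50 came from the straight-line fit of % residual activity versus log[inhibitor].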

Data set [6] deals with L. donovani promastigotes. As to the kind of experiment: Cellular morphological alteration of promastigotes. Format: cell-based, Leishmania donovani. The conditions noted are these: 48 hours, contrast microscope 40× objective. An outline of the steps:
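Exponential-phase promastigotes (grown at 26 °C in M199 with 10% heat-inactivated FBS) at 2 × 10^6 cells per mL were incubated without or with test compound or reference drug at 1 μM for 48 h. Cell shape was examined by contrast/light microscopy (40× objective) at 0 and 48 h and scored for programmed-cell-death-type morphology.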

[7] abbreviates: serial dilutions starting at 25 μM, MTT.

Entries after “also recorded” stand apart in the source; their conditions may differ. Like-named read-outs stand apart in the source and are kept apart here.

As to `CCCCCCCC/C=C\CCCCCCCCCCCCOP(=O)([O-])OCC[N+](C)(C)C` [erufosine], the CC50 in data set [1] is 19.4 µM. Moreover, the half-inhibitory concentration (IC50) with L. donovani was 9.8 µM.

Take “Methyl (E)-(2-(1H-indol-3-yl)-2-(2-(4-(2-nitrobut-1-en-1-yl)phenoxy)acetamido)acetyl)valinate [14h]”: in data set [2], the “Log CC50” value is on record as 1.109 and it took 12.9 µM to reach half-maximal cytotoxicity (CC50). For the same molecule, in data set [3] (setting [7]), the IC50 turned out to be 10 µM.

Consider `CC/C(=C\c1ccc(OCC(=O)N[C@@H](Cc2ccccc2)C(=O)NCC(=O)OC)cc1)[N+](=O)[O-]` [14i, Methyl (E)-(2-(4-(2-nitrobut-1-en-1-yl)phenoxy)acetyl)phenylalanylglycinate], for which the inhibition at 100 µM in data set [4] turned out to be 84.5%. This molecule showed a CC50 at 72 h in the data set “Cytotoxicity assay” of 5.15 µM. For the same molecule, in data set [3] (Leishmania donovani), the IC50 came out at 5.3 µM.

Consider `O=[N+]([O-])C=Cc1ccc([N+](=O)[O-])cc1` [compound 2, 4-nitro-β-nitrostyrene], for which, in the data set with SARS-CoV-2 3CL protease, the IC50 is 730 nM.

As for “(E)-2-(4-(2-Nitrobut-1-en-1-yl)phenoxy)-N-(1-oxo-3-phenyl-1-thiomorpholinopropan-2-yl)acetamide [14c]”, in [2], the “Log CC50” value turned out to be 0.5684 and the CC50 is 3.7 µM. The IC50 in [3] (setting [7]) amounted to 7.24 µM.

As for “(E)-1-(2-(Morpholine-4-carbonyl)pyrrolidin-1-yl)-2-(4-(2-nitrobut-1-en-1-yl)phenoxy) ethan-1-one [14b]”, in data set [2], the “Log CC50” value was 0.7734 and the CC50 was found to be 5.93 µM. Further, the IC50 in data set [3] (setting [7]) worked out at 16.8 µM.

For the molecule `CC/C(=C\c1ccc(OCC(=O)NC(Cc2ccccc2)C(=O)N2CCOCC2)cc1)[N+](=O)[O-]` (stereo not drawn) [14a, (E)-N-(1-Morpholino-1-oxo-3-phenylpropan-2-yl)-2-(4-(2-nitrobut-1-en-1-yl)phenoxy)acetamide], the inhibition at 100 µM in data set [4] was found to be 84.8%. In “Cytotoxicity assay”, this molecule had a CC50 at 72 h of 28.7 µM. The “cytotoxicity to mammalian macrophages” value in data set [2] (even at a concentration of 28 μM) is recorded as “negligible cytotoxicity; also recorded: insignificant cytotoxicity”. Besides, the “Percentage Reductions (%) in intracellular amastigotes” value in data set [5] (3.125 μM) came to 37.2%; in data set [5] (6.25 μM) it was 44.1%; in data set [5] (12.5 μM), 57.5%. Moreover, the “SI (selectivity index)” value in data set [5] was determined as 3.55. In addition, the IC50 in data set [3] (Leishmania donovani) was found to be 11.9 µM; against papain, 9.63 ± 0.28 µM. In addition, the “morphological changes of treated promastigotes” value in data set [6] was “notable morphological alterations”.

For the molecule `CC/C(=C\c1ccc(OCC(=O)N[C@@H](Cc2ccccc2)C(=O)N[C@@H](C)C(=O)OC)cc1)[N+](=O)[O-]` [14k, Methyl (E)-(2-(4-(2-nitrobut-1-en-1-yl)phenoxy)acetyl)phenylalanylalaninate], the inhibition at 100 µM in data set [4] came out at 54.8%.

As for “(E)-2-(4-(2-Nitrobut-1-en-1-yl)phenoxy)-1-(2-(thiomorpholine-4-carbonyl)pyrrolidin-1-yl)ethan-1-one [14d]”, in data set [2], the “Log CC50” value is listed as 0.5025 and the CC50 was 3.18 µM. Also, the IC50 in data set [3] (setting [7]) was found to be 7.56 µM.

With `CC/C(=C\c1ccc(OCC(=O)N[C@@H](Cc2c[nH]c3ccccc23)C(=O)N[C@@H](C)C(=O)OC)cc1)[N+](=O)[O-]` [14j, Methyl (E)-(2-(4-(2-nitrobut-1-en-1-yl)phenoxy)acetyl)tryptophylalaninate], the inhibition at 100 µM in data set [4] is 65.5%.

`C[C@@H]1[C@H](O)[C@@H](C)/C=C/C=C/C=C/C=C/C=C/C=C/C=C/[C@H](O[C@@H]2O[C@H](C)[C@@H](O)[C@H](N)[C@@H]2O)C[C@@H]2O[C@](O)(C[C@@H](O)C[C@@H](O)[C@H](O)CC[C@@H](O)C[C@@H](O)CC(=O)O[C@H]1C)C[C@H](O)[C@H]2C(=O)O` [AmphoB, Amphotericin B, reference compound]: the inhibition at 100 µM in data set [4] is 78.5%. In addition, the “Percentage Reductions (%) in intracellular amastigotes” value in [5] (3.125 μM) worked out at 52.3%; in [5] (6.25 μM), 63.2%; in data set [5] (12.5 μM) it was 85.5%. In addition, the “SI (selectivity index)” value in [5] came out at 3.48. The IC50 in [3] (Leishmania donovani) was found to be 3.07 µM.

In general, CC50 refers to the concentration giving 50% cytotoxicity. As a reminder, the IC50 is the concentration that inhibits the measured activity by half. What is called inhibition is the share of the control response that was lost under treatment.
